Activity calls are given as the source filed them. The rule behind the calls is not given here.
How the values were obtained:
Plasmodium falciparum [1] = assay: Antiplasmodial activity against blood stage chloroquine-sensitive Plasmodium falciparum 3D7 infected in human erythrocyte; assay type: functional, organism-based; conditions: 3D7, Erythrocyte
Method in brief: (§1)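 3D7 asexual parasites grown in group B erythrocytes, 3% hematocrit, RPMI with 0.5% Albumax II and 2 mM L-glutamine, 37 °C, 5% O2/5% CO2/90% N2. Rings synchronized by 5% sorbitol, then exposed 48 h to compounds (0.0000256–10 μM). Syto11 nuclear stain and flow cytometry (488 nm excitation, 530/30 emission). Inhibition scaled to untreated (0%) and chloroquine-treated (100%) cultures; IC50 by sigmoidal fit.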

Plasmodium berghei [2] = assay: Antiplasmodial activity against firefly luciferase expressing liver stage Plasmodium berghei infected in human Huh-7 cells measured after 48 hrs post infection by […] luminescence assay; assay type: functional, organism-based; conditions: Huh-7, 48 h
Method in brief: (§2)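 Huh7 cells in supplemented RPMI 1640 seeded the day before; ~1 h before infection, medium switched to infection medium with gentamicin, amphotericin B and compound. Cells then infected with PbGFP-Luccon sporozoites from Anopheles stephensi salivary glands. At 48 h, parasite load read as luciferase luminescence in lysates, normalized to 0.01% DMSO control; IC50 by nonlinear regression.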

Plasmodium berghei [3] = assay: Antiplasmodial activity against firefly luciferase expressing liver stage Plasmodium berghei infected in human Huh-7 cells assessed as reduction in parasite growth at 1 to 10 uM measured after 48 hrs post infection by […] luminescence assay; assay type: functional, organism-based; conditions: dose 1-10 µM; method in brief: as §2
Plasmodium falciparum [4] = assay: Antiplasmodial activity against Plasmodium falciparum NF54-gexp02-Tom gametocytes infected in human erythrocyte by giemsa staining based light microscopy analysis; assay type: functional, organism-based
Method in brief: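 NF54-gexp02-Tom line (tdTomato under early gametocyte promoter) grown in group B human erythrocytes, 3% hematocrit, RPMI with 10% human plasma and 2 mM choline chloride, 37 °C, 5% O2/5% CO2/90% N2. Sexual conversion induced by choline removal plus sorbitol synchronization; compounds 0.0048–100 μM present throughout.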

Plasmodium falciparum [5] = assay: Antiplasmodial activity against Plasmodium falciparum NF54-gexp02-Tom gametocytes infected in human erythrocyte at 5 uM by giemsa staining based light microscopy analysis relative to control; assay type: functional
Huh-7 = assay: Cytotoxicity against human Huh-7 cells assessed as reduction in cell confluency at 10 uM measured after 48 hrs by Alamar blue staining based analysis relative to control; assay type: functional; design: scale not given: the % may be the effect or the level left
Plasmodium falciparum [6] = assay: Antiplasmodial activity against blood stage chloroquine-sensitive Plasmodium falciparum 3D7 infected in human erythrocyte incubated for 48 hrs by Syto11 staining based flow cytometry analysis; assay type: functional, organism-based; conditions: 3D7, Erythrocyte; method in brief: as §1
Plasmodium berghei [7] = assay: Antiplasmodial activity against firefly luciferase expressing liver stage Plasmodium berghei infected in human Huh-7 cells assessed as reduction in parasite growth measured after 48 hrs post infection by […] luminescence assay; assay type: functional, organism-based; conditions: Huh-7, 48 h; method in brief: as §2

| IC50 (Plasmodium falciparum [1]) | IC50 (Plasmodium falciparum [4]) | IC50 (Plasmodium falciparum [6]) | Structure (SMILES) | IC50 (Plasmodium berghei [2]) | Activity (Plasmodium berghei [3]) | Activity (Plasmodium falciparum [5]) | Activity (Huh-7) | IC50 (Plasmodium berghei [7]) |
| --- | --- | --- | --- | --- | --- | --- | --- | --- |
| 5.64 µM |  |  | COc1cc(NCCCCN)c2nc3cc(Cl)ccc3cc2c1 | 2220 nM |  |  |  |  |
|  | 140 nM | 4.34 µM | COc1cc(NCCCCNC(=O)/C=C/c2cccc(F)c2)c2nc3cc(Cl)ccc3cc2c1 |  | Active | >40% | ~75% | 561 nM |
|  | 520 nM | 10.3 µM | COc1ccc(/C=C/C(=O)NCCCCNc2cc(OC)cc3cc4ccc(Cl)cc4nc23)cc1 |  | Active | >40% | ~75% | 1180 nM |
|  |  |  | COc1cc(NCCCCNC(=O)/C=C/c2ccc(OC)c(OC)c2)c2nc3cc(Cl)ccc3cc2c1 |  | Active | 15% |  |  |
|  | 630 nM | 10.8 µM | COc1cc(NCCCCNC(=O)/C=C/c2ccc(C)cc2)c2nc3cc(Cl)ccc3cc2c1 |  | Active | >40% |  |  |
|  | 16300 nM | 3.82 µM | COc1cc(NCCCCNC(=O)/C=C/c2ccc([N+](=O)[O-])cc2)c2nc3cc(Cl)ccc3cc2c1 |  | Active | >40% | ~75% | 1190 nM |
|  |  |  | COc1cc(NCCCCNC(=O)/C=C/c2ccc(N(C)C)cc2)c2nc3cc(Cl)ccc3cc2c1 |  | Active | 15% |  |  |
|  |  |  | COc1cc(NCCCCNC(=O)/C=C/c2ccc(Br)cc2)c2nc3cc(Cl)ccc3cc2c1 |  | Active | 15% |  |  |
|  |  |  | COc1cc(NCCCCNC(=O)/C=C/c2ccc(C(F)(F)F)cc2)c2nc3cc(Cl)ccc3cc2c1 |  | Active | 15% |  |  |
|  |  | 5.83 µM | COc1cc(NCCCCNC(=O)/C=C/c2ccc(F)cc2)c2nc3cc(Cl)ccc3cc2c1 |  | Active | 15% | ~75% | 884 nM |
|  | 6660 nM | > 70 µM | COc1cc(NCCCCNC(=O)/C=C/c2ccccc2)c2nc3cc(Cl)ccc3cc2c1 |  | Active | >40% | ~75% | 496 nM |
|  |  |  | COc1cc(NCCCCNC(=O)/C=C/c2ccc(Cl)cc2)c2nc3cc(Cl)ccc3cc2c1 |  | Active | 15% | ~75% | 998 nM |
|  |  |  | COc1cc(NC(C)CCCN)c2ncccc2c1 (stereo not given) [PRIMAQUINE] |  |  |  |  | 12300 nM |
|  |  |  | COc1cc(NCCCCNC(=O)/C=C/c2ccc(C(C)C)cc2)c2nc3cc(Cl)ccc3cc2c1 |  | Active |  |  | 129 nM |
